{
  "source": "ChEMBL document CHEMBL4414563",
  "about": "“Pyrimidine Nucleosides from Streptomyces sp. SSA28” (J Nat Prod, 2019)",
  "note": "Where a name gives a salt, the structure may show the parent alone.",
  "data": [
    {"test_system": "HCT-116", "test": "Cytotoxicity against human HCT116 cells assessed as reduction in cell viability after 24 hrs by SRB assay", "assay_type": "functional, cell-based", "conditions": "HCT-116, 24 h", "method_in_brief": "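Human colon cancer HCT-116 cells, read out by sulforhodamine B (SRB) staining, with adriamycin as the positive control.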", "units": {"IC50": "µM"}, "values": [
      {"smiles": "CC(C)/C=C/C(=O)Nc1ccn([C@H]2CC[C@H](O[C@H]3O[C@H](C)[C@@H](N(C)C)[C@H](O)[C@H]3O)[C@@H](C)O2)c(=O)n1", "IC50": 0.78},
      {"smiles": "CC(C)C(=O)Nc1ccc(C(=O)Nc2ccn([C@H]3CC[C@H](O[C@H]4O[C@H](C)[C@@H](N(C)C)[C@H](O)[C@H]4O)[C@@H](C)O3)c(=O)n2)cc1", "IC50": 6.63},
      {"smiles": "C[C@H]1O[C@@H](n2ccc(NC(=O)Cc3ccccc3)nc2=O)CC[C@@H]1O", "IC50": "> 20"},
      {"smiles": "CCC(C)/C=C/C(=O)Nc1ccn([C@H]2CC[C@H](O[C@H]3O[C@H](C)[C@@H](N(C)C)[C@H](O)[C@H]3O)[C@@H](C)O2)c(=O)n1", "note": "(some centres not stated)", "IC50": 0.89},
      {"smiles": "CC(C)=CC(=O)Nc1ccn([C@H]2C[C@@H](O)[C@H](O)[C@@H](C)O2)c(=O)n1", "IC50": "> 20"},
      {"smiles": "CC(C)CC(=O)Nc1ccn([C@H]2CC[C@H](O[C@H]3O[C@H](C)[C@@H](N(C)C)[C@H](O)[C@H]3O)[C@@H](C)O2)c(=O)n1", "IC50": 2.14},
      {"smiles": "CC(C)/C=C/C(=O)Nc1ccn([C@H]2CC[C@H](O)[C@@H](C)O2)c(=O)n1", "IC50": "> 20"},
      {"smiles": "C[C@H]1O[C@@H](n2ccc(NC(=O)CC(C)(C)O)nc2=O)CC[C@@H]1O", "IC50": "> 20"},
      {"smiles": "CC(=O)C(C)Nc1ccc(C(=O)Nc2ccn([C@H]3CC[C@H](O)[C@@H](C)O3)c(=O)n2)cc1", "note": "(some centres not stated)", "IC50": "> 20"},
      {"smiles": "CC(C)=CCC(=O)Nc1ccn([C@H]2CC[C@H](O)[C@@H](C)O2)c(=O)n1", "IC50": "> 20"},
      {"smiles": "CC(C)CCC(=O)Nc1ccn([C@H]2CC[C@H](O)[C@@H](C)O2)c(=O)n1", "IC50": "> 20"},
      {"smiles": "CC(C)C(=O)Nc1ccn([C@H]2CC[C@H](O)[C@@H](C)O2)c(=O)n1", "IC50": "> 20"},
      {"smiles": "CCC(=O)Nc1ccn([C@H]2CC[C@H](O)[C@@H](C)O2)c(=O)n1", "IC50": "> 20"},
      {"smiles": "CC(C)CCC(=O)Nc1ccn([C@H]2CC[C@H](O[C@H]3O[C@H](C)[C@@H](N(C)C)[C@H](O)[C@H]3O)[C@@H](C)O2)c(=O)n1", "IC50": 0.39},
      {"smiles": "CC(=O)Nc1ccn([C@H]2CC[C@H](O)[C@@H](C)O2)c(=O)n1", "IC50": "> 20"},
      {"smiles": "C/C=C(\\C)C(=O)Nc1ccn([C@H]2CC[C@H](O[C@H]3O[C@H](C)[C@@H](N(C)C)[C@H](O)[C@H]3O)[C@@H](C)O2)c(=O)n1", "IC50": 6.45},
      {"smiles": "COc1cccc2c1C(=O)c1c(O)c3c(c(O)c1C2=O)C[C@@](O)(C(=O)CO)C[C@@H]3O[C@H]1C[C@H](N)[C@H](O)[C@H](C)O1", "note": "[DOXORUBICIN HYDROCHLORIDE]", "IC50": 0.06}
    ]}
  ]
}
